High-throughput results: PubChem, several laboratories
SENP8 block-1: SENP8 protease inhibition; Q96LD8; purified SENP8, Z-RLRGG-aminoluciferin cleavage, luminescence; inhibition, % at 10 µM; 330,000 compounds, 1.2% hits; AID 2540; in the data active = inhibition above about 50%
Target sequence (Q96LD8 whole entry, looked up): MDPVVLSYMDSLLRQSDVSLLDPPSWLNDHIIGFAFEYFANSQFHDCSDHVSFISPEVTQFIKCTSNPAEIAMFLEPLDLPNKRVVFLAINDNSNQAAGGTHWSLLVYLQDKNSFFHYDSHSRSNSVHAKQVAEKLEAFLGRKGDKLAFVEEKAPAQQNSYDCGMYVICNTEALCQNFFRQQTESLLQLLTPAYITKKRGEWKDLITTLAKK
SENP8 block-2: blocks human SENP8 cleavage of Nedd8 substrate. recombinant SENP8, Nedd8 substrate fluorescence. inhibition, % at 20 µM. AID 602440. 360,000 compounds, 0.64% hits; in the data active = inhibition mostly above about 40%, no sharp cut-off; inactive = mostly below about 27%
SENP1 FRET inh: blocks the human SENP1 SUMO protease catalytic domain. AID 624204. inhibition, % at 10 µM. 360,000 compounds, 0.21% hits. Q9P0U3. recombinant SENP1 catalytic domain, CyPet-SUMO1-YPet FRET cleavage;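 active = inhibition at least 30% at 10 µM, raw YFP signal under a set limit, fluorescence ratio 0.5 to 1.5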
Target sequence (Q9P0U3 419-644 limits assumed): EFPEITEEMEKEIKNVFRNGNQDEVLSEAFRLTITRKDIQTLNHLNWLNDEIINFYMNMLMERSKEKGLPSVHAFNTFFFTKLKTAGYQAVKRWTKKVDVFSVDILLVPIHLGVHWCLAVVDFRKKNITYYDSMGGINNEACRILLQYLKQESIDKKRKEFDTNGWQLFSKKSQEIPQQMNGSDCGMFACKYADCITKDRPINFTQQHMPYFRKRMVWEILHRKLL
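material = recombinant human SENP1 catalytic domain, His6-tagged | quantity = 20 pM enzyme | reagent = 25 nM SUMO1 FRET substrate | compound dosing = 10 µM single point, 0.5% DMSO | timing = 50 min enzyme reaction, room temperature, light-protected | detection = FRET, CFP and YFP emission | control set = no-enzyme low, enzyme-DMSO high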
SENP7 inh: SENP7 protease inhibition | Q9BQF6 | recombinant SENP7, Z-RLRGG-aminoluciferin luminescence, 40 min | inhibition, % at 5 µM | 330,000 compounds, 1.5% hits;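 active = inhibition above about 50% at the single test dose, limit read from the data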
SENP6 block: blocks the human protease SENP6; Q9GZR1; Recombinant SENP6 catalytic domain, aminoluciferin luminescence; inhibition, % at 10 µM; 330,000 compounds, 1.8% hits; AID 2599;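 active = inhibition above about 50% at the single tested dose, limit read from the data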
Platelet DG rel: modulates dense granule release in human platelets. inhibition, %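 (compounds screened at 7.5 µM in platelet-rich plasma)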. AID 1663. human platelet-rich plasma, SFLLRN dense granule ATP release, luminescence. 300,000 compounds, 0.22% hits;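 active = mean replicate score, as percent of positive control, at or above 50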
SENP8 confirm: confirmation of human SENP8 protease inhibitors; shares compounds with SENP7 inh; Recombinant SENP8, Z-RLRGG-aminoluciferin luminescence, 60 min; inhibition, % at 12.5 µM; 6,200 compounds, 40% hits;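 active = mean inhibition across replicates above about 50%, limit read from the data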
SENP6 confirm: confirmation of human SENP6 protease inhibitors; AID 488915; inhibition, % at 12.5 µM; shares compounds with SENP7 inh; 6,200 compounds, 58% hits; recombinant SENP6, Z-RLRGG-aminoluciferin luminescence
SENP7 conf: confirmation of human SENP7 protease inhibitors; recombinant SENP7, Z-RLRGG-aminoluciferin luminescence, 40 min; shares compounds with SENP7 inh; inhibition, % at 12.5 µM; AID 488917; 6,200 compounds, 69% hits
Casp3 select: selectivity test for SENP inhibitors: human caspase-3 inhibition | shares compounds with SENP7 inh | purified caspase-3, Z-DEVD-aminoluciferin luminescence, 60 min | inhibition, % at 12.5 µM | 6,200 compounds, 60% hits | AID 488918;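 active = mean inhibition above about 50%, limit read from the data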
Target sequence (P42574 28-227 limits assumed): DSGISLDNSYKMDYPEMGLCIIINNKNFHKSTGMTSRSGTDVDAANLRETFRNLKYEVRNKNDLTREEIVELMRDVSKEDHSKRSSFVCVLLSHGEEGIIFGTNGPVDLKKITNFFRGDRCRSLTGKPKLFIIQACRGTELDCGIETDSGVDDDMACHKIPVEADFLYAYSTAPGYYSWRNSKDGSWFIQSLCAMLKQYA
SENP luc ctr: interferes with luciferase luminescence in SENP counter-screen. inhibition, % at 12.5 µM. shares compounds with SENP7 inh. 6,200 compounds, 39% hits. AID 488919. Pre-incubated SENP8/Z-RLRGG-aminoluciferin, luciferase luminescence interference;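 active = mean inhibition above about 50% when retested at one dose, limit read from the data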
Of the large screens only hits and unclear results are named; the others gave an inactive call (follow-up assays come after a bar, where shown). A selection: hits, their analogues and other compounds. The true share with any hit is near 2.6%.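 The calls were made as follows, unless noted: active = mean inhibition above about 50% in the one-dose retest (limit read from the data); inactive = the rest.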

CC(=O)NC12CC3CC(C1)CC(C(=O)Nc1nc4c(C)cccc4s1)(C3)C2	none
CCOc1cc(/C=N/Nc2ccc(S(=O)(=O)Nc3ccccc3C(=O)O)cc2[N+](=O)[O-])cc(Cl)c1O	none (no result: SENP8 block-1, SENP7 inh, SENP6 block, Platelet DG rel)
Cc1ccc(/C(N)=N/OC(=O)c2cccc(F)c2)cc1	SENP7 inh 75.9, SENP6 block 61.2 | SENP8 confirm inactive | SENP6 confirm inactive | SENP7 conf 82.7 | Casp3 select 61.2 | SENP luc ctr inactive
O=C(CCCN1C(=O)S/C(=C/c2ccccc2)C1=S)Nc1ccc(C(=O)O)cc1	SENP8 block-1 72, SENP6 block 66 | SENP8 confirm inactive | SENP6 confirm 52 | SENP7 conf 72 | Casp3 select inactive | SENP luc ctr inactive
O=C(c1ccccc1F)N1CCN(c2ccc([N+](=O)[O-])c(NCC3CCCO3)c2)CC1 (stereo not drawn)	SENP7 inh 53.8 | SENP8 confirm inactive | SENP6 confirm inactive | SENP7 conf inactive | Casp3 select inactive | SENP luc ctr inactive
NC(=O)c1c(NC(=O)c2ccc(F)cc2)sc2c1CCC2	none
O=C1/C(=C\c2ccncc2)CCc2ccccc21	SENP7 inh 60, SENP6 block 57 | SENP8 confirm 76 | SENP6 confirm inactive | SENP7 conf inactive | Casp3 select inactive | SENP luc ctr 91
COC(=O)[C@]12CCCCC=C1N(Cc1cccc3ccccc13)C(=O)[C@H](CC(=O)N1CCN(C(=O)C3CC3)CC1)C2	none (no result: SENP8 block-1, SENP7 inh, SENP6 block, Platelet DG rel)
CC(OC(=O)/C=C/c1cccs1)C(=O)Nc1ccc(C(N)=O)cc1 (stereo not drawn)	none (no result: Platelet DG rel)
Cn1c(=O)c2[nH]c(CCCCCCCc3nc4ccccc4[nH]3)nc2n(C)c1=O	none (no result: SENP8 block-1, SENP7 inh, SENP6 block, Platelet DG rel)
COc1nc(C)ccc1-c1noc(-c2ccccn2)n1	SENP7 inh 53 | SENP8 confirm inactive | SENP6 confirm 51 | SENP7 conf 86 | Casp3 select 83 | SENP luc ctr inactive
Clc1ccc(Cl)c(-c2nc(-c3ccncc3)no2)c1	none
COc1ccccc1-c1nc(-c2ccc(C)nc2OC)no1	none
O=C1c2ccccc2C(c2nnnn2Cc2ccccc2)N1Cc1cccs1 (stereo not drawn)	none (no result: SENP8 block-1, SENP7 inh, SENP6 block, Platelet DG rel)
CCOC(=O)N=Nc1c(O)n(CC(=O)OC)c2ccccc12	none
COC(=O)c1cccc(-c2noc(-c3ccccc3F)n2)c1	SENP7 inh 81, SENP6 block 64 (no result: Platelet DG rel) | SENP8 confirm inactive | SENP6 confirm inactive | SENP7 conf 66 | Casp3 select 56 | SENP luc ctr inactive
Cc1nn(Cc2c(F)c(F)c(F)c(F)c2F)c(C)c1NC(=O)c1cccc(COc2ccc(Cl)cc2)c1	none
Fc1ccc(COc2ccc(C(=S)N3CCCC3)cc2)cc1	SENP6 block 62 | SENP8 confirm 60 | SENP6 confirm 54 | SENP7 conf 76 | Casp3 select inactive | SENP luc ctr inactive
O=C(Cn1ccccc1=S)c1ccc(Cl)c(Cl)c1	none
Cc1ccc(/C=N/c2sc3c(c2C#N)CCC3)s1	SENP7 inh 84.5, SENP6 block 78.0 | SENP8 confirm inactive | SENP6 confirm inactive | SENP7 conf inactive | Casp3 select inactive | SENP luc ctr inactive
CN(C)CCNc1ncnc2c1ncn2[C@H]1CN(Cc2ccc(Cl)cc2)C[C@@H](CO)O1	none (no result: SENP8 block-1, SENP7 inh, SENP6 block, Platelet DG rel)
CC(=O)N1CCn2c3c(c(=O)c4cc(C)ccc42)CCC31 (stereo not drawn)	SENP6 block 55.0 | SENP8 confirm inactive | SENP6 confirm inactive | SENP7 conf inactive | Casp3 select inactive | SENP luc ctr inactive
COc1ccc2occ(C(=O)c3ccc(N)cc3)c2c1	SENP7 inh 53 | SENP8 confirm 55 | SENP6 confirm 54 | SENP7 conf 82 | Casp3 select inactive | SENP luc ctr 65
CSc1ncccc1C(=O)OCc1ccccc1	SENP6 block 53.7 | SENP8 confirm inactive | SENP6 confirm inactive | SENP7 conf 59.9 | Casp3 select inactive | SENP luc ctr inactive
CCOC(=O)/C(=C/c1c(C)n(C)c2ccc([N+](=O)[O-])cc12)C(C)=O	none
O=C(CSc1nc(-c2ccccc2)ns1)N1CCOCC1	none
C=C(C)C(=O)Nc1cccc(C2=NOC3(C2)C[C@H](C(N)=O)N(C(=O)/C=C/C)C3)c1 (stereo partly drawn)	none
O=C(OCc1nc2ccccc2s1)c1cnccn1	none
O=C(N/N=C/c1cc([N+](=O)[O-])ccc1O)c1cc(-c2ccccc2)nc2ccccc12	none
O=C1NC[C@H](CCCCN2CCN(Cc3ccccc3)C(=O)C2=O)N(Cc2ccccc2)C1=O	none (no result: SENP8 block-1, SENP7 inh, SENP6 block, Platelet DG rel)
Cc1ccc(NC(=O)CNC(=O)CN2C(=O)c3ccccc3C2=O)cc1	none (no result: SENP8 block-1, SENP7 inh, SENP6 block, Platelet DG rel)
O=C(O)c1ccc(N/N=C/c2ccc(F)c(F)c2)cc1	SENP8 block-1 97, SENP7 inh 97, SENP6 block 98 | SENP8 confirm 99 | SENP6 confirm 100 | SENP7 conf 102 | Casp3 select 97 | SENP luc ctr 98
O=c1cc(-c2ccc(O)cc2)oc2ccc3ccccc3c12	SENP8 block-1 98, SENP7 inh 99, SENP6 block 97 (no result: Platelet DG rel) | SENP8 confirm 97 | SENP6 confirm 100 | SENP7 conf 103 | Casp3 select 99 | SENP luc ctr 83
COc1ccc(Cn2c(/C=C/c3ccccc3)nc3ccccc32)cc1	SENP8 block-1 80.9, SENP7 inh 88.5, SENP6 block 89.5 | SENP8 confirm 90.3 | SENP6 confirm 91.3 | SENP7 conf 98.9 | Casp3 select 71.2 | SENP luc ctr inactive
O=C1c2ccccc2C(=O)C1(CO)c1ccccc1	SENP6 block 56 | SENP8 confirm inactive | SENP6 confirm 50 | SENP7 conf 82 | Casp3 select 77 | SENP luc ctr inactive
CC(OC(=O)CCN1C(=O)C2CC=CCC2C1=O)C(=O)Nc1cccc(C#N)c1 (stereo not drawn)	none
O=C(O)c1cccc(NC(=O)c2cccc(S(=O)(=O)N3CCc4ccccc43)c2)c1	SENP6 block 53.7 | SENP8 confirm inactive | SENP6 confirm inactive | SENP7 conf 70.0 | Casp3 select inactive | SENP luc ctr inactive
O=C(CCCN1C(=O)/C(=C/c2ccccc2Cl)SC1=S)NCCCN1CCOCC1	SENP6 block 52.3 | SENP8 confirm 50.3 | SENP6 confirm inactive | SENP7 conf 64.6 | Casp3 select inactive | SENP luc ctr inactive
